Compound activity deposited in PubChem by The Scripps Research Institute Molecular Screening Center.
Most compounds without a hit are left out; they make up all but 1.8% or so of the library.
ABHD4 inh: ABHD4 inhibitors, primary screen, biochemical, fluorescence polarization, mouse; inhibition, % at 8.92 µM; 370,000 tested, 0.54% active; AID 720543, 2013; purified mABHD4, FP-Rh probe fluorescence polarization;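 active = inhibition exceeding the mean over every tested compound plus 3 SD, cut at about 30% in these data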
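Material: mouse ABHD4 enzyme, wild type; Benchmarks: S159A mutant high control, sample median low control; Buffer or medium: HEPES pH 7.0, NaCl, Pluronic buffer; Signal: fluorescence polarization; Read-out: percent inhibition of probe binding, normalized to plate controls; Timing: pre-incubation 45 min, probe exposure 60 min, at 25 °C; Dosing: 8.92 µM, single dose.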
TCR CD3 inh: inhibitors of human TCR-CD3 interaction, primary screen, biochemical, fluorescence, TAMRA-labeled TCR probe. T-cell receptor (TCR). inhibition, % at 9.4 µM. 360,000 tested, 0.37% active. AID 651800, 2012; in the data active = inhibition above about 19%;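 also: recombinant mutant TCR 2C K166C tagged with TAMRA read by polarization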
HTRA1 inhibitor: HTRA1 serine protease inhibitors, primary screen, biochemical, fluorescence polarization, HTS; recombinant HTRA1, FP-rhodamine activity-based probe; inhibition, % at 5.96 µM; Q92743; 340,000 tested, 0.5% active; in the data active = inhibition above about 36%
SIAE inh: human SIAE inhibitors, primary screen, biochemical, fluorescence polarization, FP-Rh probe, 1536-well HTS | Sialate O-acetylesterase (Homo sapiens), Q9HAT2 | SIAE FP-Rh probe binding | inhibition, % at 9.66 µM | 370,000 tested, 0.69% active;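 active = inhibition above a cutoff: mean of compounds within the control limits plus 3 SD of those, cut at about 17% in these data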
Target sequence (Q9HAT2 whole entry, looked up): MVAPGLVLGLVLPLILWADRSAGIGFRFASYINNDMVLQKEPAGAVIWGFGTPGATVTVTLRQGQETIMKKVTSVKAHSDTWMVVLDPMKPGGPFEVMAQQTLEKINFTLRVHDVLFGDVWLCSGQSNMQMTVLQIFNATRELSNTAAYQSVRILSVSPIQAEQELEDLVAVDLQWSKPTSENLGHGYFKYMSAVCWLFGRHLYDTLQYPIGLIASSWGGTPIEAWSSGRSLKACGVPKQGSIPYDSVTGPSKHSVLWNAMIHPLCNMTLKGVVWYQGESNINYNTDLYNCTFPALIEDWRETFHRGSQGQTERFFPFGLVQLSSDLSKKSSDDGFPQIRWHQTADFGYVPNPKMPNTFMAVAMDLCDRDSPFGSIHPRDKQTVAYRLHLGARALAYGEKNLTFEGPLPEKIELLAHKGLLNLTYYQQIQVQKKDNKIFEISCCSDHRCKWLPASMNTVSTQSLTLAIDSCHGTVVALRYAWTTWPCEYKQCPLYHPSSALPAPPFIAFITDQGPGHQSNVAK
PME-1 primary: PME-1 inhibitors via competitive probe labeling, primary screen, biochemical, fluorescence polarization, FP-Rh probe, HTS. Protein phosphatase methylesterase 1 (Homo sapiens), Q9Y570. recombinant PME-1. inhibition, % at 5.9 µM. 320,000 tested, 0.53% active;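 active = inhibition above the campaign mean of all compounds plus 3 SD, cut at about 26% in these data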;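 also: competitive labeling of PME-1 active site by serine hydrolase directed probe; inhibitors block probe labeling so polarization falls and inhibition rises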
Fam108B inh: mouse Fam108B serine hydrolase inhibitors, primary screen, counter-screen for RBBP9 inhibitor project, biochemical, fluorescence polarization. recombinant Fam108B, FP-Rh probe fluorescence polarization. inhibition, % at 9.51 µM. 300,000 tested, 0.33% active. AID 1947, 2009;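 active = inhibition above the screen mean inhibition plus 3 SD, computed separately per campaign, cut at about 18% in these data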;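 also: inhibitors lower polarization as less probe binds the enzyme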
ABHD4 confirm: ABHD4 inhibitors, retest, confirmation, biochemical, fluorescence polarization, mouse; shares compounds with ABHD4 inh; purified mABHD4, FP-Rh probe fluorescence polarization; inhibition, % at 8.92 µM; 1,800 tested, 55% active; AID 720658, 2013;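 active = mean inhibition across replicates above the hit cutoff set in the primary screen, cut at about 30% in these data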
Large screens that a line does not name were inactive (follow-up assays come after a bar, where shown).

CCN(CC)C(=O)CC[C@@H]1CC[C@]2(CCCN(C(=O)c3cccnc3)C2)O1	none (no result: TCR CD3 inh, HTRA1 inhibitor, PME-1 primary, Fam108B inh)
C[C@]12C=CC(=O)C=C1CC[C@@H]1[C@@H]2[C@@H](O)C[C@@]2(C)[C@H]1CC[C@]2(O)C(=O)CO	none
O=C(CCc1ccccc1)N[C@H]1[C@@H](OC(=O)C2CC2)CCC[C@@]12C(=O)N(Cc1ccccc1)c1ccccc12	none (no result: TCR CD3 inh, HTRA1 inhibitor, PME-1 primary, Fam108B inh)
CC(C)c1ccc(NC(=O)Nc2nc(C(N)C3CCCCC3)cs2)cc1 (configuration not stated)	ABHD4 inh 31.2 (no result: HTRA1 inhibitor, PME-1 primary, Fam108B inh) | ABHD4 confirm 32.1
CCCCCCCCN1CCS(=O)(=O)N(Cc2ccccc2)C(C(=O)OC)C1 (configuration not stated)	none (no result: TCR CD3 inh, HTRA1 inhibitor, PME-1 primary, Fam108B inh)
Cc1cc(C)n(CCN(C)C(=O)C2CCC(=O)N(CCc3cccc(F)c3)C2)n1 (configuration not stated)	none
CCc1ccc(Nc2ccc(C(N)=O)cc2[N+](=O)[O-])cc1	none
O=C1CC(Nc2ccccc2)C(=O)N1CCc1ccccc1 (configuration not stated)	none
COc1ccc2nc(Nc3nc(C)c(C(C)=O)s3)sc2c1	ABHD4 inh 35.1 | ABHD4 confirm 54.1
Cc1ccc(C(=O)COC(=O)C2CC3CCCC(C2)C3=O)cc1[N+](=O)[O-] (configuration not stated)	ABHD4 inh 42.1 | ABHD4 confirm inactive
CC1(C)Cc2c(c(-c3ccco3)[nH]c(=O)c2C#N)CS1	ABHD4 inh 30.0 | ABHD4 confirm inactive
CCCCCNC(=O)C(c1ccncc1)n1c(=O)c(-c2ccco2)nc2ccccc21 (configuration not stated)	ABHD4 inh 32 (no result: HTRA1 inhibitor, PME-1 primary, Fam108B inh) | ABHD4 confirm inactive
COC(=O)C1=C(C)N(Cc2ccc(C(F)(F)F)cc2)C(=NCc2ccccc2)NC1c1ccc(C(F)(F)F)cc1 (configuration not stated)	ABHD4 inh 30.9 (no result: HTRA1 inhibitor, PME-1 primary, Fam108B inh) | ABHD4 confirm 39.5
COc1ccc(NC(=O)C(c2cc3c(cc2[N+](=O)[O-])OCO3)N(C)Cc2ccccc2)cc1 (configuration not stated)	ABHD4 inh 67 | ABHD4 confirm inactive
Cc1cc(C)cc(Nc2ccc(C(=O)O)cc2N)c1	none
COC(=O)[C@@H](NCc1ccc(B(O)O)cc1)C(C)C	ABHD4 inh 48 (no result: PME-1 primary, Fam108B inh) | ABHD4 confirm 36
O=c1[nH][nH]c2c([N+](=O)[O-])ccc(F)c12	ABHD4 inh 36.3 (no result: HTRA1 inhibitor, PME-1 primary, Fam108B inh) | ABHD4 confirm 33.7
COc1ccc(CNC(=O)c2cc3ccccc3oc2=O)cc1	none
O=C(NN=C/C=C/c1ccco1)c1cc(-c2ccc(Cl)cc2)n[nH]1	none (no result: TCR CD3 inh, HTRA1 inhibitor, PME-1 primary, Fam108B inh)
COC(=O)C1=C(C)N(Cc2ccc(C(F)(F)F)cc2)C(=NCc2ccccc2)NC1c1cccc(Cl)c1 (configuration not stated)	ABHD4 inh 36.7 (no result: HTRA1 inhibitor, PME-1 primary, Fam108B inh) | ABHD4 confirm 44.3
COc1ccc(OC)c(NC(=O)C(=O)/C=C(\O)c2cc(OC)ccc2OC)c1	ABHD4 inh 35 | ABHD4 confirm inactive
Cc1ccc(C2CC(c3cccs3)=NN2C(=O)CSc2nc3ccccc3o2)cc1 (configuration not stated)	none
CCC(=O)NC(c1ccco1)c1cc(Cl)c2ccccc2c1O (configuration not stated)	none (no result: Fam108B inh)
Cn1c(-c2ccsc2)c(-c2cccs2)c2cc(-c3ccc4cc[nH]c4c3)ccc21	ABHD4 inh 34.9 (no result: Fam108B inh) | ABHD4 confirm 39.7
Clc1ccc(CN2CCN(N=Cc3ccncc3)CC2)cc1	none (no result: TCR CD3 inh, HTRA1 inhibitor, PME-1 primary, Fam108B inh)
Cc1n[nH]c(=S)n(NC(=O)/C=C/C(=O)Nn2c(=S)[nH]nc(C)c2=O)c1=O	ABHD4 inh 37.7 (no result: PME-1 primary, Fam108B inh) | ABHD4 confirm inactive
COc1ccc(/C=C/C(=O)Nc2cccnc2Cl)cc1	ABHD4 inh 97 | ABHD4 confirm inactive
COc1ccc(OC)c(NC(=O)Nc2ccc(O)c3ccccc23)c1	ABHD4 inh 33 | ABHD4 confirm 41
Cc1ccc(NC(=O)[C@@H]2CC(=O)O[C@@H]2c2ccccc2)c(C)c1	none (no result: TCR CD3 inh, HTRA1 inhibitor, PME-1 primary, Fam108B inh)
Cc1ccccc1OCC(=O)N/N=C1\CC(=O)CC(C)(C)C1	none
Cc1ccc(-c2noc(CCCC(=O)N3CCOCC3)n2)cc1	none
Cn1cc(CN2CCC(C(=O)N3CCCC3)CC2)c(-c2ccccc2F)n1	none
COc1ccc(Nc2nc(NC(C)(C)C)nc(N3CCCC3)n2)c(OC)c1	ABHD4 inh 34.0 | ABHD4 confirm 48.4
CCCn1c(/C=N/Nc2nc3ccccc3[nH]2)nc2ccccc21	none (no result: PME-1 primary, Fam108B inh)
CC(NC(=O)c1cc2ccc(C(F)(F)F)cc2nc1N)c1cccc2ccccc12 (configuration not stated)	none (no result: TCR CD3 inh, HTRA1 inhibitor, PME-1 primary, Fam108B inh)
C[C@@H](NC(=O)[C@@H]1CCCN1C(=O)[C@@H]1CCCN1C(=O)c1cccs1)c1ccccc1	none (no result: HTRA1 inhibitor, PME-1 primary, Fam108B inh)
CCOC(=O)N1CCN(C(=O)C[C@H]2C[C@@]3(C(=O)OC)C(=C[C@H](C(C)C)O[C@@H]3C3CC3)N(Cc3ccc(Cl)cc3Cl)C2=O)CC1	none (no result: TCR CD3 inh, HTRA1 inhibitor, PME-1 primary, Fam108B inh)
Nc1ccc(O)cc1C(=O)OCC(=O)C12CC3CC(CC(C3)C1)C2	ABHD4 inh 52.4 | ABHD4 confirm 35.3
N#C/C(=C(/O)c1ccc2c(c1)OCO2)c1nc2cc(C(F)(F)F)ccc2s1	ABHD4 inh 32.8 | ABHD4 confirm inactive
CCCNC(=O)C1(C)CCN(Cc2ccc(Oc3ccccc3)cc2)C1 (configuration not stated)	none (no result: HTRA1 inhibitor, PME-1 primary, Fam108B inh)
Cc1ccc(NC(=O)C2CCCN(c3nnc(-n4cccc4)s3)C2)cc1C (configuration not stated)	none (no result: TCR CD3 inh, HTRA1 inhibitor, PME-1 primary, Fam108B inh)
N#CC1=C(N)Oc2cc(N)ccc2C1c1ccccc1Cl (configuration not stated)	ABHD4 inh 29.8 (no result: PME-1 primary, Fam108B inh) | ABHD4 confirm inactive
CCCCCCCOC(=O)C[N+](C)(C)CCOC1CC2CCC1(C)C2(C)C (configuration not stated)	ABHD4 inh 37.7 (no result: PME-1 primary, Fam108B inh) | ABHD4 confirm 50.2
Clc1ccc2ccc3cccnc3c2n1	none (no result: PME-1 primary, Fam108B inh)
COC(=O)C1=C(C)N(Cc2cccc(C(F)(F)F)c2)C(=NCc2ccc(C(F)(F)F)cc2)NC1c1ccccc1 (configuration not stated)	none (no result: HTRA1 inhibitor, PME-1 primary, Fam108B inh)
CN(C)c1ccc(N=Nc2ccc(S(=O)(=O)O)cc2)c2ccccc12	ABHD4 inh 55.9 | ABHD4 confirm 60.0
CC1(C)CC(=O)C/C(=N/Nc2nc3ccccc3s2)C1	ABHD4 inh 30.2 | ABHD4 confirm inactive
COc1ccc(N2C(=O)CC(Nc3ccc(N4CCOCC4)cc3)C2=O)c(OC)c1 (configuration not stated)	ABHD4 inh 48.8, SIAE inh 30.5 | ABHD4 confirm inactive
CCOC(=O)C1Nc2ccccc2C2C(O)C(O)CC12 (configuration not stated)	ABHD4 inh 51.1 | ABHD4 confirm inactive
COc1cccc(Nc2ccc(C(=O)O)cc2N)c1	none
COC(=O)[C@]12C[C@H](CC(=O)N3CCN(C(=O)c4ccco4)CC3)C(=O)N(Cc3ccco3)C1=C[C@H](C(C)(C)C)O[C@@H]2C	none (no result: TCR CD3 inh, HTRA1 inhibitor, PME-1 primary, Fam108B inh)
